# Data: ChEMBL document CHEMBL4689842, “EUbOPEN Chemogenomics Library wave 1” (2021)
# System: HEK-293T
# Assay: Multiplex assay against HEK293T;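 as to Population Tubulin-Different-Phenotype (%): share of the cells with healthy nuclei that show this phenotype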
# Type: toxicity, cell-based
# Settings: human
# Summary of the method: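 Live cells carried four stains from seeding: Hoechst33342, BioTracker Green Microtubule Cytoskeleton Dye, MitoTracker Red and Annexin V Alexa Fluor 680. They were imaged on a CQ1 microscope at 37°C and 5% CO2 after compound addition. Using CellPathfinder machine-learning gating, cells were split into Hoechst high-intensity objects or normal cells, normal cells into healthy, pyknosed or fragmented nuclei, and pyknosed cells into mitotic or apoptotic; tubulin, mitochondrial-mass and membrane-permeability phenotypes are per cents of healthy-nucleus cells.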
# [1] = 12 h, 1 µM, compound concentration 1 uM, replicate 1
# [2] = 12 h, 1 µM, compound concentration 1 uM, replicate 2
# [3] = 12 h, 10 µM, compound concentration 10 uM, replicate 1
# [4] = 12 h, 10 µM, compound concentration 10 uM, replicate 2
# [5] = 24 h, 1 µM, compound concentration 1 uM, replicate 1
# [6] = 24 h, 1 µM, compound concentration 1 uM, replicate 2
# [7] = 24 h, 10 µM, compound concentration 10 uM, replicate 1
# [8] = 24 h, 10 µM, compound concentration 10 uM, replicate 2
smiles,measurement,setting,value
C=CC(=O)Nc1cccc(Sc2nc(Nc3ccc(N4CCN(C)CC4)cc3)ncc2Cl)c1,Population Apoptotic (%),[1],33%
same,Population Fragmented Nuclei (%),[1],28%
same,Population Healthy Nuclei (%),[1],14%
same,Population Hoechst High Intensity Objects (%),[1],16%
same,Population Membrane Permeable-Phenotype (%),[1],22%
same,Population Mitochondria Different-Phenotype (%),[1],15%
same,Population Mitotic Cells (%),[1],66%
same,Population Normal (%),[1],83%
same,Population Pyknosed Nuclei (%),[1],57%
same,Population Tubulin-Different-Phenotype (%),[1],58%
same,Total Cell Count,[1],748
same,Population Apoptotic (%),[2],20%
same,Population Fragmented Nuclei (%),[2],4%
same,Population Healthy Nuclei (%),[2],64%
same,Population Hoechst High Intensity Objects (%),[2],10%
same,Population Membrane Permeable-Phenotype (%),[2],7%
same,Population Mitochondria Different-Phenotype (%),[2],44%
same,Population Mitotic Cells (%),[2],79%
same,Population Normal (%),[2],89%
same,Population Pyknosed Nuclei (%),[2],30%
same,Population Tubulin-Different-Phenotype (%),[2],98%
same,Total Cell Count,[2],1010
same,Population Apoptotic (%),[3],21%
same,Population Fragmented Nuclei (%),[3],26%
same,Population Healthy Nuclei (%),[3],38%
same,Population Hoechst High Intensity Objects (%),[3],21%
same,Population Membrane Permeable-Phenotype (%),[3],10%
same,Population Mitochondria Different-Phenotype (%),[3],13%
same,Population Mitotic Cells (%),[3],78%
same,Population Normal (%),[3],78%
same,Population Pyknosed Nuclei (%),[3],35%
same,Population Tubulin-Different-Phenotype (%),[3],14%
same,Total Cell Count,[3],476
same,Population Apoptotic (%),[4],6%
same,Population Fragmented Nuclei (%),[4],7%
same,Population Healthy Nuclei (%),[4],84%
same,Population Hoechst High Intensity Objects (%),[4],3%
same,Population Membrane Permeable-Phenotype (%),[4],5%
same,Population Mitochondria Different-Phenotype (%),[4],16%
same,Population Mitotic Cells (%),[4],93%
same,Population Normal (%),[4],96%
same,Population Pyknosed Nuclei (%),[4],7%
same,Population Tubulin-Different-Phenotype (%),[4],25%
same,Total Cell Count,[4],1448
same,Population Apoptotic (%),[5],55%
same,Population Fragmented Nuclei (%),[5],34%
same,Population Healthy Nuclei (%),[5],26%
same,Population Hoechst High Intensity Objects (%),[5],14%
same,Population Membrane Permeable-Phenotype (%),[5],18%
same,Population Mitochondria Different-Phenotype (%),[5],12%
same,Population Mitotic Cells (%),[5],44%
same,Population Normal (%),[5],85%
same,Population Pyknosed Nuclei (%),[5],39%
same,Population Tubulin-Different-Phenotype (%),[5],52%
same,Total Cell Count,[5],683
same,Population Apoptotic (%),[6],28%
same,Population Fragmented Nuclei (%),[6],6%
same,Population Healthy Nuclei (%),[6],63%
same,Population Hoechst High Intensity Objects (%),[6],10%
same,Population Membrane Permeable-Phenotype (%),[6],6%
same,Population Mitochondria Different-Phenotype (%),[6],63%
same,Population Mitotic Cells (%),[6],71%
same,Population Normal (%),[6],89%
same,Population Pyknosed Nuclei (%),[6],29%
same,Population Tubulin-Different-Phenotype (%),[6],97%
same,Total Cell Count,[6],914
same,Population Apoptotic (%),[7],26%
same,Population Fragmented Nuclei (%),[7],18%
same,Population Healthy Nuclei (%),[7],64%
same,Population Hoechst High Intensity Objects (%),[7],12%
same,Population Membrane Permeable-Phenotype (%),[7],10%
same,Population Mitochondria Different-Phenotype (%),[7],12%
same,Population Mitotic Cells (%),[7],73%
same,Population Normal (%),[7],87%
same,Population Pyknosed Nuclei (%),[7],17%
same,Population Tubulin-Different-Phenotype (%),[7],30%
same,Total Cell Count,[7],470
same,Population Apoptotic (%),[8],4%
same,Population Fragmented Nuclei (%),[8],20%
same,Population Healthy Nuclei (%),[8],76%
same,Population Hoechst High Intensity Objects (%),[8],4%
same,Population Membrane Permeable-Phenotype (%),[8],7%
same,Population Mitochondria Different-Phenotype (%),[8],2%
same,Population Mitotic Cells (%),[8],95%
same,Population Normal (%),[8],95%
same,Population Pyknosed Nuclei (%),[8],3%
same,Population Tubulin-Different-Phenotype (%),[8],19%
same,Total Cell Count,[8],2375
